Assay results published in ChEMBL document CHEMBL3875202, “Design and optimization of aspartate N-acetyltransferase inhibitors for the potential treatment of Canavan disease” (Bioorg Med Chem, 2017).
Where a SMILES comes first, the peptide text is derived from it.

experiment: Inhibition of recombinant human His-tagged maltose binding protein fused ANAT expressed in Escherichia coli NiCo21(DE3) using L-aspartate as substrate after 15 mins in presence of acetyl-CoA by DTNB based spectrophotometric method
Method in brief: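 MBP-ANAT-His fusion purified on Ni Sepharose then amylose column. Assay: 20 mM HEPES pH 7.4, 150 mM NaCl, 5% glycerol, 40 µM DTNB, 40 µM acetyl-CoA, 2 mM L-aspartate, 25 µg enzyme, 200 µl total. Read at 412 nm for at least 15 min. Ki from twofold inhibitor dilutions; no-inhibitor and no-aspartate/no-inhibitor controls; pH of top-dose wells checked.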

SMILES | Ki [µM]
O=C(O)C[C@H](NC(=O)OCc1ccccc1)C(=O)O | 17
O=C(O)CC[C@H](NC(=O)c1ccccc1)C(=O)O | 130
O=C(O)CC[C@H](NC(=O)OCc1ccccc1)C(=O)O | 12
O=C(O)CCNCc1ccc(C(=O)O)c(C(=O)O)c1 | 1710
C=CCN(CC(=O)O)Cc1ccc(C(=O)O)c(C(=O)O)c1 | 719
O=C(O)CN(Cc1ccccc1)Cc1ccc(C(=O)O)c(C(=O)O)c1 | 420
O=C(O)CN(Cc1ccc(C(=O)O)c(C(=O)O)c1)c1cccc2ccccc12 | 115
O=C(O)CN(Cc1ccc(C(=O)O)c(C(=O)O)c1)c1ccc2ccccc2c1 | 538
O=C(O)CN(CCN1CCOCC1)Cc1ccc(C(=O)O)c(C(=O)O)c1 | 1080
O=C(O)CN(Cc1ccc(C(=O)O)c(C(=O)O)c1)c1ccc(-c2ccccc2)cc1 | 953
O=CCN(CC(=O)O)Cc1ccc(C(=O)O)c(C(=O)O)c1 | 1290
O=C(O)CN(Cc1ccc(C(=O)O)c(C(=O)O)c1)Cc1ccccc1Br | 114
O=C(O)CN(Cc1cccc(Br)c1)Cc1ccc(C(=O)O)c(C(=O)O)c1 | 269
O=C(O)CN(Cc1ccc(Br)cc1)Cc1ccc(C(=O)O)c(C(=O)O)c1 | 1200
Cc1ccccc1CN(CC(=O)O)Cc1ccc(C(=O)O)c(C(=O)O)c1 | 1400
Cc1cccc(CN(CC(=O)O)Cc2ccc(C(=O)O)c(C(=O)O)c2)c1 | 1700
Cc1ccc(CN(CC(=O)O)Cc2ccc(C(=O)O)c(C(=O)O)c2)cc1 | 4230
O=C(O)CN(Cc1ccc(C(=O)O)c(C(=O)O)c1)Cc1ccccc1C(F)(F)F | 390
O=C(O)CN(Cc1cccc(C(F)(F)F)c1)Cc1ccc(C(=O)O)c(C(=O)O)c1 | 104
O=C(O)CN(Cc1ccc(C(F)(F)F)cc1)Cc1ccc(C(=O)O)c(C(=O)O)c1 | 791
O=C(O)CN(Cc1ccc(C(=O)O)c(C(=O)O)c1)Cc1ccccc1OC(F)(F)F | 464
O=C(O)CN(Cc1cccc(OC(F)(F)F)c1)Cc1ccc(C(=O)O)c(C(=O)O)c1 | 246

SMILES | Ki [µM]
O=C(O)CN(Cc1ccc(OC(F)(F)F)cc1)Cc1ccc(C(=O)O)c(C(=O)O)c1 | 749
O=C(O)CN(Cc1ccc(OC(F)F)cc1)Cc1ccc(C(=O)O)c(C(=O)O)c1 | 489
O=C(O)CN(Cc1ccc(C(=O)O)cc1)Cc1ccc(C(=O)O)c(C(=O)O)c1 | 104
NC(=O)c1ccc(CN(CC(=O)O)Cc2ccc(C(=O)O)c(C(=O)O)c2)cc1 | 1880
CC(C)(C)c1ccc(CN(CC(=O)O)Cc2ccc(C(=O)O)c(C(=O)O)c2)cc1 | 687
O=C(O)CN(Cc1ccc(C(F)(F)C(F)(F)C(F)(F)F)cc1)Cc1ccc(C(=O)O)c(C(=O)O)c1 | 426
O=C(O)CCN(Cc1ccc(Br)cc1)Cc1ccc(C(=O)O)c(C(=O)O)c1 | 370
O=C(O)CCN(Cc1ccc(C(F)(F)F)cc1)Cc1ccc(C(=O)O)c(C(=O)O)c1 | 186
CCCC(=O)N[C@@H](CCC(=O)O)C(=O)O | 270
O=C(O)C[C@H](NC(=O)CCCc1ccccc1)C(=O)O | 200
O=C(O)CCN(Cc1ccc(C(=O)O)c(C(=O)O)c1)Cc1ccc(C(=O)O)cc1-c1ccccc1 | 47.4
O=C(O)CCN(Cc1ccc(C(=O)O)c(C(=O)O)c1)Cc1ccc(C(=O)O)cc1C(F)(F)F | 17
CC(=O)c1ccc(CN(CC(=O)O)Cc2ccc(C(=O)O)c(C(=O)O)c2)cc1 | 2540
O=C(O)CC[C@H](NC(=O)CCc1ccccc1)C(=O)O | 38
O=C(O)C[C@H](NCCCCc1ccccc1)C(=O)O | 100
O=C(O)CCN(Cc1ccc(C(=O)O)c(C(=O)O)c1)Cc1c(Cl)cc(C(=O)O)cc1Cl [listing 1 of 2 here] | 0.6
O=C(O)C[C@H](NC(=O)CCc1ccccc1C(F)(F)F)C(=O)O | 100
O=C(O)CC[C@H](NC(=O)CCCc1ccccc1)C(=O)O | 610
O=C(O)CCN(Cc1ccc(C(=O)O)c(C(=O)O)c1)Cc1ccccc1Br | 173
O=C(O)CCC[C@H](NC(=O)Cc1ccccc1)C(=O)O | 1160
O=C(O)CCN(Cc1ccc(C(=O)O)c(C(=O)O)c1)c1cccc2ccccc12 | 34
O=C(O)C[C@H](NC(=O)c1ccc2ccccc2c1)C(=O)O | 390

SMILES | Ki [µM]
O=C(CCc1ccccc1)NC(C(=O)O)C(=O)O | 1400
O=C(O)C[C@H](NCCCc1ccccc1)C(=O)O | 120
O=C(O)C[C@H](NC(=O)CCc1cccc(C(F)(F)F)c1)C(=O)O | 1220
O=C(O)CCC[C@H](NC(=O)c1ccccc1)C(=O)O | 1600
O=C(O)CCN(Cc1ccc(C(=O)O)c(C(=O)O)c1)Cc1ccc(C(=O)O)cc1Br | 2.01
O=C(O)CCN(Cc1ccc(C(=O)O)c(C(=O)O)c1)Cc1ccc(C(=O)O)cc1F | 4.06
O=C(O)CC[C@H](NC(=O)Cc1ccccc1)C(=O)O | 250
COc1ccc(CCC(=O)N[C@@H](CC(=O)O)C(=O)O)cc1 | 1500
O=C(O)C[C@H](NC(=O)CBr)C(=O)O | > 2000
O=C(O)C[C@H](NC(=O)CCc1ccc(O)c(O)c1)C(=O)O | 1560
O=C(O)CCC[C@H](NC(=O)CCc1ccccc1)C(=O)O | 2900
O=C(O)CCN(Cc1ccc(C(=O)O)c(C(=O)O)c1)Cc1ccc(C(=O)O)cc1-c1cccc2ccccc12 | 187
O=C(O)CCN(Cc1ccc(C(=O)O)cc1)Cc1ccc(C(=O)O)c(C(=O)O)c1 | 29
CC(C)(C)C(=O)N[C@@H](CCCC(=O)O)C(=O)O | 760
Cc1cccc(CN(CCC(=O)O)Cc2ccc(C(=O)O)c(C(=O)O)c2)c1 | 563
O=C(O)CCN(Cc1ccc(C(=O)O)c(C(=O)O)c1)Cc1ccccc1C(F)(F)F | 88
O=C(O)C[C@H](NC(=O)CCl)C(=O)O | 200
O=C(O)C[C@H](NC(=O)Cc1ccccc1)C(=O)O | 460
O=C(O)CCN(Cc1ccc(C(=O)O)c(C(=O)O)c1)Cc1ccc(C(=O)O)cc1Cl | 1.7
CC(C)(C)C(=O)N[C@@H](CCC(=O)O)C(=O)O | 280
O=C(O)C[C@H](NCc1ccccc1)C(=O)O | 620
Cc1ccc(CN(CCC(=O)O)Cc2ccc(C(=O)O)c(C(=O)O)c2)cc1 | 2750

SMILES | Ki [µM]
O=C(O)CCN(Cc1cccc(Br)c1)Cc1ccc(C(=O)O)c(C(=O)O)c1 | 101
O=C(O)CCN(Cc1ccc(C(=O)O)c(C(=O)O)c1)c1ccc(-c2ccccc2)cc1 | 550
O=C(O)C[C@H](NC(=O)CCc1ccccc1)C(=O)O | 31
O=C(O)CCN(Cc1ccc(C(=O)O)c(C(=O)O)c1)Cc1c(Cl)cc(C(=O)O)cc1Cl [listing 2 of 2 here] | 0.61
O=C(O)C[C@H](NC(=O)CCc1ccc(-c2ccccc2)cc1)C(=O)O | 210
O=C(O)C[C@H](NC(=O)c1ccc(C(F)(F)F)cc1)C(=O)O | 380
O=C(O)CCN(Cc1ccc(C(=O)O)c(C(=O)O)c1)Cc1c(Br)cc(C(=O)O)cc1Br | 0.77
Cc1ccccc1CN(CCC(=O)O)Cc1ccc(C(=O)O)c(C(=O)O)c1 | 724
Cc1ccccc1CCC(=O)N[C@@H](CC(=O)O)C(=O)O | 280
O=C(O)CCN(Cc1cccc(C(F)(F)F)c1)Cc1ccc(C(=O)O)c(C(=O)O)c1 | 37
O=C(O)CCC[C@H](NC(=O)CCCc1ccccc1)C(=O)O | 740
O=C(O)C[C@H](NC(=O)c1ccccc1)C(=O)O | > 2000
CCCC(=O)N[C@@H](CCCC(=O)O)C(=O)O | > 2000
O=C(O)CCC[C@H](NC(=O)CCC(=O)O)C(=O)O | > 2000
O=C(O)CCN(Cc1ccc(C(=O)O)c(C(=O)O)c1)Cc1ccc(C(=O)O)c(C(F)(F)F)c1 | 930
O=C(O)/C=C(\Br)C(=O)O | 367
O=C(O)C[C@H](NCCc1ccccc1)C(=O)O | 250
CC(C)(C)c1ccc(CN(CCC(=O)O)Cc2ccc(C(=O)O)c(C(=O)O)c2)cc1 | 1660
C[C@H](N)C(=O)N[C@@H](CC(=O)O)C(=O)O (H-Ala-Asp-OH) | 1600
